What was measured:
[1] = melting temperature; fluorescence melt of hairpins on a sequencing array, two-state fit, raised by 9.35 °C to match UV melts; conditions: sodium 0.088 M
Outline: (§1)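 Cy3 signals were normalised both to pre-quench Cy3 and to control constructs. They came from library hairpins carrying annealed Cy3 and quencher oligos on a sequenced MiSeq flow cell, imaged in 50 mM Na-HEPES pH 8.0, 25 mM NaCl, in 2.5 °C steps up to 60 °C. Bootstrapped two-state fits gave melting temperature and folding enthalpy, and four replicates were combined by inverse variance. Fitted temperatures were then raised by 9.35 °C to match UV melts.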

[2] = folding enthalpy; higher = less favourable; fluorescence melt of hairpins on a sequencing array, two-state fit; conditions: sodium 0.088 M
Outline: as §1

GTTAAGCGAAAGCTCAAC (((.(((....))).)))
Tm [1]: 37.6 °C
folding enthalpy [2]: -16.7 kcal/mol

GTTAAGGGAAACCTTAGC (.(((((....))))).)
Tm [1]: 34.8 °C
folding enthalpy [2]: -23.4 kcal/mol

GTTAATCGAAAGATAAC (((.(((....))))))
Tm [1]: 30.1 °C
folding enthalpy [2]: -16.8 kcal/mol

GTTAATCGAAAGATCAAC (((.(((....))).)))
Tm [1]: 30.2 °C
folding enthalpy [2]: -14.7 kcal/mol

GTTAATCGAAAGATGAAC (((.(((....))).)))
Tm [1]: 38.3 °C
folding enthalpy [2]: -25.1 kcal/mol

GTTACACGAAAGTGAAAC (((.(((....))).)))
Tm [1]: 45.3 °C
folding enthalpy [2]: -23.6 kcal/mol

GTTACAGCGAAAGCTAAC (((..(((....))))))
Tm [1]: 28.2 °C
folding enthalpy [2]: -11.1 kcal/mol

GTTACCCGAAAGGGAAAC (((.(((....))).)))
Tm [1]: 48.6 °C
folding enthalpy [2]: -21.6 kcal/mol

GTTACCGAAAGGTAAAC ((((((....))).)))
Tm [1]: 48 °C
folding enthalpy [2]: -15.7 kcal/mol

GTTACCGAAAGGTACAAC ((((((....)))..)))
Tm [1]: 31.2 °C
folding enthalpy [2]: -10.9 kcal/mol

GTTACCGAAAGGTGGAAC ((((((....)))..)))
Tm [1]: 28.1 °C
folding enthalpy [2]: -10.2 kcal/mol

GTTACCGAAAGGTTCAAC ((((((....)))..)))
Tm [1]: 25 °C
folding enthalpy [2]: -8.36 kcal/mol

GTTACCGGAAACAGTAAC (((((.(....).)))))
Tm [1]: 32.8 °C
folding enthalpy [2]: -17.2 kcal/mol

GTTACGAAAGTAAC (((((....)))))
Tm [1]: 54.7 °C
folding enthalpy [2]: -30 kcal/mol

GTTACGGGAAACCGTGAC ((.((((....)))).))
Tm [1]: 49.8 °C
folding enthalpy [2]: -29.8 kcal/mol

GTTACTCGAAAGAGAAC (((.(((....))))))
Tm [1]: 31.5 °C
folding enthalpy [2]: -13.7 kcal/mol

GTTACTGGAAACAGTAGC (.(((((....))))).)
Tm [1]: 40.3 °C
folding enthalpy [2]: -24.2 kcal/mol

GTTAGCCGAAAGGCAAC (((.(((....))))))
Tm [1]: 49.3 °C
folding enthalpy [2]: -13.5 kcal/mol

GTTAGCCGAAAGGCCAAC (((.(((....))).)))
Tm [1]: 40.3 °C
folding enthalpy [2]: -16 kcal/mol

GTTAGCGAAAGCTACAAC ((((((....)))..)))
Tm [1]: 30.4 °C
folding enthalpy [2]: -8.63 kcal/mol

GTTAGCGAAAGCTAGAAC ((((((....)))..)))
Tm [1]: 31.5 °C
folding enthalpy [2]: -10 kcal/mol

GTTAGGCGAAAGCCAAC (((.(((....))))))
Tm [1]: 50.7 °C
folding enthalpy [2]: -12.7 kcal/mol

GTTAGGCGAAAGCCCAAC (((.(((....))).)))
Tm [1]: 37.2 °C
folding enthalpy [2]: -13.8 kcal/mol

GTTAGGGCGAAAGCCAAC (((..(((....))))))
Tm [1]: 29.3 °C
folding enthalpy [2]: -8.42 kcal/mol

GTTAGTGCGAAAGCAAAC (((..(((....))))))
Tm [1]: 28.3 °C
folding enthalpy [2]: -10.6 kcal/mol

GTTATACGAAAGTAAAAC (((.(((....))).)))
Tm [1]: 32.2 °C
folding enthalpy [2]: -20.2 kcal/mol

GTTATAGGAAACTATAAC (((((((....)))))))
Tm [1]: 45.4 °C
folding enthalpy [2]: -35.5 kcal/mol

GTTATAGGAAACTGTAAC ((((.((....)).))))
Tm [1]: 34 °C
folding enthalpy [2]: -27.2 kcal/mol

GTTATATCGAAAGATAAC (((..(((....))))))
Tm [1]: 27.7 °C
folding enthalpy [2]: -11.2 kcal/mol

GTTATCGAAAGATAAAAC ((((((....)))..)))
Tm [1]: 26.5 °C
folding enthalpy [2]: -9.3 kcal/mol

GTTATCGAAAGATTAAC ((((((....))).)))
Tm [1]: 29.5 °C
folding enthalpy [2]: -15.1 kcal/mol

GTTATCGGAAACGACAAC (((.(((....))).)))
Tm [1]: 36.4 °C
folding enthalpy [2]: -19.8 kcal/mol

GTTATCGGAAACGATAGC (.(((((....))))).)
Tm [1]: 43.4 °C
folding enthalpy [2]: -21.5 kcal/mol

GTTATGAAAATAAC (((((....)))))
Tm [1]: 38.6 °C
folding enthalpy [2]: -16.9 kcal/mol

GTTATGTCGAAAGACAAC (((..(((....))))))
Tm [1]: 28.5 °C
folding enthalpy [2]: -10.6 kcal/mol

GTTATTCGAAAGAACAAC (((.(((....))).)))
Tm [1]: 30.5 °C
folding enthalpy [2]: -20.6 kcal/mol

GTTCAACCGAAAGGTAAC (((..(((....))))))
Tm [1]: 26.7 °C
folding enthalpy [2]: -11.7 kcal/mol

GTTCAAGGAAACTTAAAC (((.(((....))).)))
Tm [1]: 29 °C
folding enthalpy [2]: -10.5 kcal/mol

GTTCACCGAAAGGTAAAC (((.(((....))).)))
Tm [1]: 40.5 °C
folding enthalpy [2]: -20.4 kcal/mol

GTTCACGAAAGTGAAAC ((((((....))).)))
Tm [1]: 46.1 °C
folding enthalpy [2]: -16.3 kcal/mol

GTTCACGAAAGTGCGAAC ((((((....)))..)))
Tm [1]: 31.6 °C
folding enthalpy [2]: -10.7 kcal/mol

GTTCACGAAAGTGGAAAC ((((((....)))..)))
Tm [1]: 30.9 °C
folding enthalpy [2]: -13.4 kcal/mol

GTTCACGAAAGTGGAAC ((((((....))).)))
Tm [1]: 45.4 °C
folding enthalpy [2]: -19.1 kcal/mol

GTTCACGAAAGTGGTAAC ((((((....)))..)))
Tm [1]: 25.6 °C
folding enthalpy [2]: -12.5 kcal/mol

GTTCACGCGAAAGCGAAC (((..(((....))))))
Tm [1]: 32.7 °C
folding enthalpy [2]: -10.2 kcal/mol

GTTCAGCGAAAGCTAAC (((.(((....))))))
Tm [1]: 36.4 °C
folding enthalpy [2]: -13.8 kcal/mol

GTTCAGGGAAACCTGAGC (.(((((....))))).)
Tm [1]: 46.6 °C
folding enthalpy [2]: -22.5 kcal/mol

GTTCATCGAAAGATAAAC (((.(((....))).)))
Tm [1]: 31.5 °C
folding enthalpy [2]: -18.1 kcal/mol

GTTCATCGAAAGATTAAC (((.(((....))).)))
Tm [1]: 32.6 °C
folding enthalpy [2]: -34.2 kcal/mol

GTTCATGGAAACATGAAC (((((((....)))))))
Tm [1]: 58.2 °C
folding enthalpy [2]: -49.9 kcal/mol

GTTCATGGAAACATGAGC (.(((((....))))).)
Tm [1]: 43.9 °C
folding enthalpy [2]: -23.4 kcal/mol

GTTCCAGGAAACCGGAAC (((((.(....).)))))
Tm [1]: 45.6 °C
folding enthalpy [2]: -45.4 kcal/mol

GTTCCCGAAAGGGGAAAC ((((((....)))..)))
Tm [1]: 37.2 °C
folding enthalpy [2]: -11.8 kcal/mol

GTTCCCGAAAGGGGAAC ((((((....))).)))
Tm [1]: 57.4 °C
folding enthalpy [2]: -20.8 kcal/mol

GTTCCCGAAAGGGGGAAC ((((((....)))..)))
Tm [1]: 48.4 °C
folding enthalpy [2]: -19.3 kcal/mol

GTTCCCGGAAACGGAAAC (((.(((....))).)))
Tm [1]: 41.1 °C
folding enthalpy [2]: -24.4 kcal/mol

GTTCCTCGAAAGAGAAAC (((.(((....))).)))
Tm [1]: 38.1 °C
folding enthalpy [2]: -20.3 kcal/mol

GTTCGCGAAAGCGAGAAC ((((((....)))..)))
Tm [1]: 42.3 °C
folding enthalpy [2]: -9.97 kcal/mol

GTTCGCGAAAGCGTAAAC ((((((....)))..)))
Tm [1]: 31.9 °C
folding enthalpy [2]: -10.3 kcal/mol

GTTCGCGCGAAAGCGAAC (((..(((....))))))
Tm [1]: 60.5 °C
folding enthalpy [2]: -28.1 kcal/mol

GTTCGCGGAAACGCAAAC (((.(((....))).)))
Tm [1]: 43.7 °C
folding enthalpy [2]: -20.8 kcal/mol

GTTCGGACGAAAGTCAAC (((..(((....))))))
Tm [1]: 29.1 °C
folding enthalpy [2]: -9.64 kcal/mol

GTTCGGCGAAAGCCTAAC (((.(((....))).)))
Tm [1]: 43 °C
folding enthalpy [2]: -19.2 kcal/mol

GTTCGGGGAAACCCGAAC (((((((....)))))))
Tm [1]: 69 °C
folding enthalpy [2]: -39.6 kcal/mol

GTTCGTCGAAAGACTAAC (((.(((....))).)))
Tm [1]: 41.3 °C
folding enthalpy [2]: -22.2 kcal/mol

GTTCGTGGAAACATGAGC (.((.((....)).)).)
Tm [1]: 31.6 °C
folding enthalpy [2]: -18.1 kcal/mol

GTTCGTGGAAACGTGAAC ((((..(....)..))))
Tm [1]: 34.8 °C
folding enthalpy [2]: -15.3 kcal/mol

GTTCTACGAAAGTATAAC (((.(((....))).)))
Tm [1]: 34.5 °C
folding enthalpy [2]: -24 kcal/mol

GTTCTAGCGAAAGCTAAC (((..(((....))))))
Tm [1]: 28.9 °C
folding enthalpy [2]: -9.98 kcal/mol

GTTCTAGGAAACTAGAAC (((((((....)))))))
Tm [1]: 53.1 °C
folding enthalpy [2]: -35 kcal/mol

GTTCTCACGAAAGTGAAC (((..(((....))))))
Tm [1]: 31.6 °C
folding enthalpy [2]: -10.9 kcal/mol

GTTCTCGAAAGAGAAAC ((((((....))).)))
Tm [1]: 39.7 °C
folding enthalpy [2]: -17 kcal/mol

GTTCTGCGAAAGCACAAC (((.(((....))).)))
Tm [1]: 33.3 °C
folding enthalpy [2]: -12.6 kcal/mol

GTTCTTGGAAACGAGAAC (((((.(....).)))))
Tm [1]: 43.6 °C
folding enthalpy [2]: -28.6 kcal/mol

GTTGACACGAAAGTGAAC (((..(((....))))))
Tm [1]: 34.1 °C
folding enthalpy [2]: -14.2 kcal/mol

GTTGACCGAAAGGTGAAC (((.(((....))).)))
Tm [1]: 48.4 °C
folding enthalpy [2]: -27 kcal/mol

GTTGACGAAAGTCAGAAC ((((((....)))..)))
Tm [1]: 36.5 °C
folding enthalpy [2]: -10.4 kcal/mol

GTTGACGAAAGTCGAAC ((((((....))).)))
Tm [1]: 45.4 °C
folding enthalpy [2]: -18.4 kcal/mol

GTTGACGGAAACGCCAAC ((((.((....)).))))
Tm [1]: 49.6 °C
folding enthalpy [2]: -39.8 kcal/mol

GTTGACGGAAACGTCAAC (((((((....)))))))
Tm [1]: 66.9 °C
folding enthalpy [2]: -33.6 kcal/mol

GTTGACGGAAACGTCGAC ((.((((....)))).))
Tm [1]: 54.8 °C
folding enthalpy [2]: -43.4 kcal/mol

GTTGACGGAAACGTTAAC (((.(((....))).)))
Tm [1]: 47.1 °C
folding enthalpy [2]: -27 kcal/mol

GTTGAGCCGAAAGGCAAC (((..(((....))))))
Tm [1]: 38.8 °C
folding enthalpy [2]: -10.6 kcal/mol

GTTGAGGGAAACCTCAAC (((((((....)))))))
Tm [1]: 59.8 °C
folding enthalpy [2]: -42.2 kcal/mol

GTTGATGGAAACATCGAC ((.((((....)))).))
Tm [1]: 48.5 °C
folding enthalpy [2]: -35.9 kcal/mol

GTTGCACGAAAGTGGAAC (((.(((....))).)))
Tm [1]: 56.6 °C
folding enthalpy [2]: -35.5 kcal/mol

GTTGCACGAAAGTGTAAC (((.(((....))).)))
Tm [1]: 55.5 °C
folding enthalpy [2]: -29.8 kcal/mol

GTTGCAGAAATGCAAC ((((((....))))))
Tm [1]: 57.5 °C
folding enthalpy [2]: -35.3 kcal/mol

GTTGCAGGAAACCGCAAC (((((.(....).)))))
Tm [1]: 51.5 °C
folding enthalpy [2]: -43.8 kcal/mol

GTTGCAGGAAACTGCAGC (.(((((....))))).)
Tm [1]: 51.5 °C
folding enthalpy [2]: -17.4 kcal/mol

GTTGCCGAAAGGCAGAAC ((((((....)))..)))
Tm [1]: 37.3 °C
folding enthalpy [2]: -8.61 kcal/mol
